Published values collected from several papers.
Target: Serine/threonine-protein kinase VRK2 (VRK2, Homo sapiens, UniProt Q86Y07)

| SMILES | observed | mode | method | concentration | endpoint | value |
| --- | --- | --- | --- | --- | --- | --- |
| Cn1c2c(Cl)c(Cl)ccc2c2cc(N)[nH]c(=O)c21 | thermal stability | – | DSF | 10 µM | ΔTm | 0.3 °C |
| N#Cc1ccc(Nc2ccc3[nH]c(=O)[nH]c3c2)c(Cl)c1 | cell-free assay | – | competition with immobilised ligand | 1 µM | remaining binding | 100% |
| Nc1ncnc2occ(-c3ccc(NC(=O)Nc4cc(C(F)(F)F)ccc4F)cc3)c12 | cell-free assay | inhibitor | – | 20 µM | remaining signal | 2.4% |
| Cc1ccc(C(=O)Nc2ccc(CN3CCN(C)CC3)c(C(F)(F)F)c2)cc1C#Cc1cnc2cccnn12 | enzyme activity | inhibitor | – | 23.5 nM | remaining activity | 74% |
| c1ccc(N2CCN(Cc3nc4ccccc4[nH]3)CC2)nc1 | binding | – | competition with immobilised ligand | 1 µM | remaining binding | 100% |
| CCCS(=O)(=O)Nc1ccc(F)c(C(=O)c2c[nH]c3ncc(-c4ccc(Cl)cc4)cc23)c1F | enzyme activity | inhibitor | – | 1 µM | inhibition | < 10% |
| Cc1sc(C(=O)NC2COC2)cc1-n1cc(NC(=O)Nc2c(F)cccc2Cl)cn1 | enzyme activity | inhibitor | – | 10 µM | remaining activity | 102% |
| CC(C)(C)c1nc2c(s1)c1nc(N)ncc1c1ccc(NS(=O)(=O)c3c(F)cccc3F)c(F)c12 | enzyme activity | inhibitor | radiometric | 1 µM | remaining activity | 116% |
| C[C@H](NC(=O)c1cnc2n1[C@](C)(Cc1ccc(C#N)cc1)C(=O)N2c1cc(Cl)c(F)c(Cl)c1)C(=O)NC1(c2ccccn2)CC1 | cell-free assay | – | competition with immobilised ligand | 1 µM | remaining binding | 100% |
| Cn1c2c(c3ccc(Cl)c(Cl)c31)C(C#N)C1(CCNCC1)NC2=O (racemic) | thermal stability | – | DSF | 10 µM | ΔTm | 0.3 °C |
| CN1CC(Oc2cnc(C#N)cc2-c2ccn3nc(NC(=O)C4CC4)cc3c2)C1 | enzyme activity | inhibitor | – | 1 µM | inhibition | -9% |
| CO[C@@H](C)c1c(Nc2ccc([C@H](N(C)C(=O)C3CCS(=O)(=O)CC3)C(F)(F)F)cc2)cnc2cc(Cl)nn12 | cell-free assay | – | competition with immobilised ligand | 1 µM | remaining binding | 100% |
| CCN(CC)CCNC(=O)c1c(C)[nH]c(/C=C2\C(=O)Nc3ccc(F)cc32)c1C | enzyme activity | inhibitor | – | 10 µM | inhibition | -10% |
| CC1(C)NC(=O)c2[nH]c3c(Cl)c(Cl)ccc3c2C1C#N (centres unmarked) | thermal stability | – | DSF | 10 µM | ΔTm | -0.1 °C |
| CNC(=O)c1cc(Oc2ccc(NC(=O)Nc3ccc(Cl)c(C(F)(F)F)c3)cc2)ccn1 | enzyme activity | inhibitor | – | 10 µM | inhibition | -16% |
| Cc1cc(NC(=O)c2cccc3cc(-c4cccc5[nH]nc(N)c45)ccc23)ccc1F | enzyme activity | inhibitor | – | 0.1 µM | activity vs control | 89% |
| N#CC1c2c([nH]c3c(Cl)c(Cl)ccc23)C(=O)NC12CCCCC2 (racemic) | thermal stability | – | DSF | 10 µM | ΔTm | -0.3 °C |
| CN(C)C(=O)Cn1cc(-c2nc([C@@](C)(c3ccc(-c4cnc(N)nc4)cc3)C3CC3)no2)cn1 | cell-free assay | – | competition with immobilised ligand | 1 µM | remaining binding | 92% |
| CCC1(CC)NC(=O)c2c(c3ccc(Cl)c(Cl)c3n2C)C1C#N (centres unmarked) | thermal stability | – | DSF | 10 µM | ΔTm | 0.1 °C |
| CS(=O)(=O)N1CCCC(NC(=O)[C@H](CCC2CCCCC2)NC(=O)c2ccc(CNC(=O)c3cnc4ccccn34)cc2)C1 (some centres unmarked) | cell-free assay | – | competition with immobilised ligand | 0.1 µM | remaining binding | 76% |
| Cc1ccc(Nc2nccc(N(C)c3ccc4c(C)n(C)nc4c3)n2)cc1S(N)(=O)=O | enzyme activity | inhibitor | – | 10 µM | inhibition | -18% |
| Cn1c2c(c3ccc(Cl)c(Cl)c31)C(C#N)C(C)(C)NC2=O (centres unmarked) | thermal stability | – | DSF | 10 µM | ΔTm | 0.8 °C |
| CN(C)CC#Cc1ccc(OCCCc2sc(N3CCc4cccc(C(=O)Nc5nc6ccccc6s5)c4C3)nc2C(=O)O)c(F)c1 | cell-free assay | – | competition with immobilised ligand | 1 µM | remaining binding | 100% |
